In brackets after ≈: the same amount, converted by molar mass.
Key:
Staphylococcus aureus [1] = assay: Antibacterial activity against vancomycin-intermediate Staphylococcus aureus after 24 hrs by resazurin dye based microdilution assay; assay type: functional
In short: (§1)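 MIC taken as the lowest concentration giving visible inhibition and/or by resazurin (1 mg/mL). Gentamicin was the control. Run in duplicate, repeated at least three times.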

Pseudomonas aeruginosa = assay: Antibacterial activity against Pseudomonas aeruginosa ATCC 27853 after 24 hrs by resazurin dye based microdilution assay; assay type: functional; conditions: ATCC 27853, 24 h; in short: as §1
Cryptococcus neoformans [2] = assay: Growth inhibition of Cryptococcus neoformans ATCC 32264 at 31.25 ug/ml incubated for 48 hrs under dark condition by broth microdilution method relative to control; assay type: functional; conditions: ATCC 32264, 48 h, read-out: GI
In short: (§2)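 CLSI M27-A3 broth microdilution in RPMI-1640, DMSO ≤1%. Inoculum 1-5 × 10^3 CFU/mL. Incubated 48 h at 30 °C, dark. % inhibition = 100 − (OD405 test − sterility control)/(OD405 growth control − sterility control), with growth and sterility control wells. Triplicate.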

Candida albicans [3] = assay: Growth inhibition of Candida albicans ATCC 10231 at 7.8 ug/ml incubated for 48 hrs under dark condition by broth microdilution method relative to control; assay type: functional; conditions: ATCC 10231, 48 h, read-out: GI; in short: as §2
U-937 = assay: Cytotoxicity against human U937 cells after 72 hrs by MTT assay; assay type: cell-based; conditions: u-937, 72 h
In short: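 Exponentially growing U-937 at 1 × 10^5 cells/mL in RPMI-1640 with 10% FBS were exposed to 200, 50, 12.5 and 3.125 µg/mL for 72 h at 37 °C, 5% CO2. MTT for 3 h, stopped with isopropanol/SDS, formazan read at 570 nm, blank-corrected. LC50 by Probit from % viability against untreated cells. Triplicate, at least two independent experiments.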

Candida albicans [4] = assay: Antifungal activity against Candida albicans ATCC 10231 incubated for 48 hrs under dark condition by broth microdilution method; assay type: functional; conditions: ATCC 10231, 48 h
In short: (§3)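 CLSI M27-A3 broth microdilution in RPMI-1640, DMSO ≤1%, compounds at 250-0.98 µg/mL final. Inoculum 1-5 × 10^3 CFU/mL. Incubated 48 h at 30 °C in a moist dark chamber, read at OD405. MIC80 and MIC50 taken from % inhibition dose-response curves (mean ± SEM, triplicate). Amphotericin B was the positive control.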

Candida albicans [5] = assay: Growth inhibition of Candida albicans ATCC 10231 at 62.5 ug/ml incubated for 48 hrs under dark condition by broth microdilution method relative to control; assay type: functional; conditions: ATCC 10231, 48 h, read-out: GI; in short: as §2
Candida albicans [6] = assay: Growth inhibition of Candida albicans ATCC 10231 at 125 ug/ml incubated for 48 hrs under dark condition by broth microdilution method relative to control; assay type: functional; conditions: ATCC 10231, 48 h, read-out: GI; in short: as §2
Staphylococcus aureus [7] = assay: Antibacterial activity against methicillin-sensitive Staphylococcus aureus ATCC 25923 after 24 hrs by resazurin dye based microdilution assay; assay type: functional; conditions: ATCC 25923, 24 h; in short: as §1
Plasmodium falciparum = assay: Antiplasmodial activity against chloroquine-sensitive Plasmodium falciparum 3D7 assessed as reduction in parasitic LDH activity after 48 hrs by Malstat reagent based […] method; assay type: functional; conditions: 3D7, 48 h
In short: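 Unsynchronized P. falciparum 3D7 at 0.5% parasitemia and 1% hematocrit in RPMI with 3% Albumax II. Exposed to 100, 25, 6.25 and 1.56 µg/mL for 48 h at 37 °C under 90% N2/5% CO2/5% O2. After three freeze-thaw cycles, LDH measured with Malstat and NBT/PES, 1 h in the dark, read at 650 nm. IC50 by Probit; triplicate, ≥2 experiments.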

Staphylococcus aureus [8] = assay: Antibacterial activity against methicillin-resistant Staphylococcus aureus ATCC 43300 after 24 hrs by resazurin dye based microdilution assay; assay type: functional; conditions: ATCC 43300, 24 h
In short: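 Broth microdilution in Mueller Hinton broth, inoculum 5 × 10^5 – 8 × 10^5. Compound stocks diluted in MHB with 5% DMSO and 0.1% Tween 80. Incubation 24 h at 35-37 °C. MIC is the lowest concentration with visible growth inhibition and/or by resazurin (1 mg/mL) read-out. Gentamicin as control. Run in duplicate, replicated at least three times.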

Candida albicans [9] = assay: Growth inhibition of Candida albicans ATCC 10231 at 15.62 ug/ml incubated for 48 hrs under dark condition by broth microdilution method relative to control; assay type: functional; conditions: ATCC 10231, 48 h, read-out: GI; in short: as §2
Cryptococcus neoformans [10] = assay: Growth inhibition of Cryptococcus neoformans ATCC 32264 at 3.4 ug/ml incubated for 48 hrs under dark condition by broth microdilution method relative to control; assay type: functional; conditions: ATCC 32264, 48 h, read-out: GI
Klebsiella pneumoniae [11] = assay: Antibacterial activity against carbapenemase positive Klebsiella pneumoniae BAA 1705 after 24 hrs by resazurin dye based microdilution assay; assay type: functional; conditions: BAA 1705, 24 h; in short: as §1
Cryptococcus neoformans [12] = assay: Growth inhibition of Cryptococcus neoformans ATCC 32264 at 7.8 ug/ml incubated for 48 hrs under dark condition by broth microdilution method relative to control; assay type: functional; conditions: ATCC 32264, 48 h, read-out: GI; in short: as §2
Trypanosoma cruzi = assay: Antitrypanosomal activity against Trypanosoma cruzi Tulahuen intracellular amastigote harboring LacZ infected in human U937 cells after 72 hrs by CPRG/Nonidet reagent based spectrophotometric method; assay type: functional, cell-based; conditions: U-937, 72 h
In short: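 U-937 cells at 2.5 × 10^5 cells/mL in RPMI-1640 with 10% serum and 0.1 µg/mL PMA were infected with β-galactosidase-transfected Tulahuen epimastigotes at 5 parasites per cell. Infected cells were exposed to 50, 12.5, 3.125 and 0.78 µg/mL for 72 h. CPRG (100 uM) and 0.1% Nonidet P-40 were added for 3 h, read at 570 nm. EC50 by Probit. Triplicate, at least two experiments; benznidazole as reference.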

Cryptococcus neoformans [13] = assay: Growth inhibition of Cryptococcus neoformans ATCC 32264 at 250 ug/ml incubated for 48 hrs under dark condition by broth microdilution method relative to control; assay type: functional; conditions: ATCC 32264, 48 h, read-out: GI; in short: as §2
Escherichia coli = assay: Antibacterial activity against Escherichia coli ATCC 25922 after 24 hrs by resazurin dye based microdilution assay; assay type: functional; conditions: ATCC 25922, 24 h; in short: as §1
Cryptococcus neoformans [14] = assay: Growth inhibition of Cryptococcus neoformans ATCC 32264 at 15.62 ug/ml incubated for 48 hrs under dark condition by broth microdilution method relative to control; assay type: functional; conditions: ATCC 32264, 48 h, read-out: GI; in short: as §2
Candida albicans [15] = assay: Growth inhibition of Candida albicans ATCC 10231 at 3.4 ug/ml incubated for 48 hrs under dark condition by broth microdilution method relative to control; assay type: functional; conditions: ATCC 10231, 48 h, read-out: GI
Klebsiella pneumoniae [16] = assay: Antibacterial activity against ESBL positive Klebsiella pneumoniae ATCC 700603 after 24 hrs by resazurin dye based microdilution assay; assay type: functional; conditions: Klebsiella pneumoniae, 700603, 24 h; in short: as §1
Neisseria gonorrhoeae = assay: Antibacterial activity against beta lactamase positive Neisseria gonorrhoeae ATCC 31426 by oxidase test; assay type: functional
In short: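 Agar dilution MIC on GC agar with 1% isovitalex containing increasing compound concentrations. Plates inoculated with about 1×10^4 CFU (5 µL). MIC is the lowest concentration that inhibited growth, with growth confirmed by oxidase test. Run in duplicate, repeated at least three times.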

Cryptococcus neoformans [17] = assay: Antifungal activity against Cryptococcus neoformans ATCC 32264 incubated for 48 hrs under dark condition by broth microdilution method; assay type: functional; conditions: ATCC 32264, 48 h; in short: as §3
Leishmania panamensis = assay: Antileshmanial activity against EpiR/GFP fused Leishmania panamensis MHOM/CO/87/UA140 intracellular amastigotes infected in human […] cells after 72 hrs by flow cytometric method; assay type: functional, cell-based; conditions: MHOM/CO/87/UA140, 72 h
In short: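 PMA-treated U-937 cells (3 × 10^5 cells/mL) infected with stationary-phase GFP L. panamensis promastigotes (15:1), 3 h at 34 °C, then washed. After 24 h, compounds added at 50, 12.5, 3.125 and 0.78 µg/mL for 72 h at 37 °C. EC50 by Probit; triplicate, two experiments.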

Cryptococcus neoformans [18] = assay: Growth inhibition of Cryptococcus neoformans ATCC 32264 at 125 ug/ml incubated for 48 hrs under dark condition by broth microdilution method relative to control; assay type: functional; conditions: ATCC 32264, 48 h, read-out: GI; in short: as §2
Candida albicans [19] = assay: Growth inhibition of Candida albicans ATCC 10231 at 250 ug/ml incubated for 48 hrs under dark condition by broth microdilution method relative to control; assay type: functional; conditions: ATCC 10231, 48 h, read-out: GI; in short: as §2
Candida albicans [20] = assay: Growth inhibition of Candida albicans ATCC 10231 at 31.25 ug/ml incubated for 48 hrs under dark condition by broth microdilution method relative to control; assay type: functional; conditions: ATCC 10231, 48 h, read-out: GI; in short: as §2
Cryptococcus neoformans [21] = assay: Growth inhibition of Cryptococcus neoformans ATCC 32264 at 62.5 ug/ml incubated for 48 hrs under dark condition by broth microdilution method relative to control; assay type: functional; conditions: ATCC 32264, 48 h, read-out: GI; in short: as §2

Compound: Clc1ccc2c(Nc3cccc(C4CC(c5ccc(Br)cc5)=NN4c4ccccc4)c3)ccnc2c1 (stereo not given)
- MIC (Staphylococcus aureus [1]): > 1000 µg/mL
- MIC (Pseudomonas aeruginosa): > 1000 µg/mL
- inhibition of growth at 31.25 µg/mL (Cryptococcus neoformans [2]): 11.8%
- inhibition of growth at 7.8 µg/mL (Candida albicans [3]): 4.31%
- LC50 (U-937): 9.2 µg/mL (≈ 16.6 µM)
- MIC50 (Candida albicans [4]): ≥ 250 µg/mL
- MIC80 (Candida albicans [4]): ≥ 250 µg/mL
- inhibition of growth at 62.5 µg/mL (Candida albicans [5]): 12.6%
- inhibition of growth at 125 µg/mL (Candida albicans [6]): 26.3%
- MIC (Staphylococcus aureus [7]): > 1000 µg/mL
- EC50 (Plasmodium falciparum): 5.54 µg/mL (≈ 10 µM)
- MIC (Staphylococcus aureus [8]): > 1000 µg/mL
- inhibition of growth at 15.62 µg/mL (Candida albicans [9]): 8.46%
- inhibition of growth at 3.4 µg/mL (Cryptococcus neoformans [10]): 3.29%
- MIC (Klebsiella pneumoniae [11]): > 1000 µg/mL
- inhibition of growth at 7.8 µg/mL (Cryptococcus neoformans [12]): 7.67%
- EC50 (Trypanosoma cruzi): 6.67 µg/mL (≈ 12 µM)
- inhibition of growth at 250 µg/mL (Cryptococcus neoformans [13]): 45.1%
- MIC (Escherichia coli): > 1000 µg/mL
- inhibition of growth at 15.62 µg/mL (Cryptococcus neoformans [14]): 7.94%
- inhibition of growth at 3.4 µg/mL (Candida albicans [15]): 3.09%
- MIC (Klebsiella pneumoniae [16]): > 1000 µg/mL
- MIC (Neisseria gonorrhoeae): > 1000 µg/mL
- MIC50 (Cryptococcus neoformans [17]): ≥ 250 µg/mL
- MIC80 (Cryptococcus neoformans [17]): ≥ 250 µg/mL
- EC50 (Leishmania panamensis): 3.59 µg/mL (≈ 6.48 µM)
- inhibition of growth at 125 µg/mL (Cryptococcus neoformans [18]): 20.1%
- inhibition of growth at 250 µg/mL (Candida albicans [19]): 44.9%
- inhibition of growth at 31.25 µg/mL (Candida albicans [20]): 9.65%
- inhibition of growth at 62.5 µg/mL (Cryptococcus neoformans [21]): 20%
